Measured values: PMC7741178 (Bioorganic & medicinal chemistry, 2020)

Columns and labels:
Type in all cases: cell-based
human CD4 (CD4-YFP) = human CD4 (CD4-YFP) (Homo sapiens, UniProt P01730); test: CD4 down-modulation in CD4-YFP transfected CHO cells; settings: for CD4 down-modulation (in words): CD4-YFP CHO cells
In short: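 CHO cells stably expressing human CD4 fused at its C-terminus to YFP were exposed for 24 h at 37 °C to 1:5 serial dilutions of test compound. Cells were washed, fixed in 1% formaldehyde, and read at once by flow cytometry (488 nm laser). YFP MFI was expressed as % of matched untreated cells, after subtracting the background of non-transfected cells. IC50 is the 50% decrease in CD4. Mean ± SD, n = 3.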

MT-4 cells = test: Cytotoxicity in MT-4 cells; settings: CC50 MT-4 cells / IC50 CD4 down-modulation
HIV-1 NL4.3 (X4) = test: HIV-1 NL4.3 replication in MT-4 cells; settings: HIV-1 NL4.3 in MT-4 cells
In short: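 MT-4 cells at 3.75×10^5 cells/mL in RPMI 1640 with 10% FBS and 2 mM L-glutamine were preincubated 15 min with test compound. HIV-1 NL4.3 (30 pg/well) was then added and cells were kept at 37 °C. On day 4, viability was read by MTS/PES at 490 and 700 nm, giving the IC50 for viral replication. Mean ± SD, n = 2 or 3.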

| IC50 (human CD4 (CD4-YFP)) [nM] | CD4 down-modulation (in words) (human CD4 (CD4-YFP)) | SMILES | therapeutic indices (CC50/IC50 for CD4) (MT-4 cells) | anti-HIV activity (in words) (HIV-1 NL4.3 (X4)) |
| --- | --- | --- | --- | --- |
| 500 |  | C=C1CN(S(=O)(=O)c2ccc(C)cc2)CCc2cc(CCCC)cc(n2)CCN(S(=O)(=O)c2ccc(C)cc2)C1.Cl [Compound 3j, 13-Butyl-6-methylene-4,8-di(p-toluenesulfonyl)-4,8,15-triazabicyclo[9.3.1]pentadeca-1(15),11,13-triene] | exceeding 100 |  |
|  |  | C=C1CN(S(=O)(=O)c2ccc(C)cc2)CCc2cc(CC(C)C)cc(n2)CCN(S(=O)(=O)c2ccc(C)cc2)C1.Cl [Compound 3k, 13-Isobutyl-6-methylene-4,8-di(p-toluenesulfonyl)-4,8,15-triazabicyclo[9.3.1]pentadeca-1(15),11,13-triene] | exceeding 100 |  |
|  | no observable | Cc1ccc(S(=O)(=O)N2CCc3cc(C(C)(C)C)cc(n3)CCN(S(=O)(=O)c3ccc(C)cc3)CC2)cc1 [Compound 16, 12-tert-Butyl-4,7-bis(p-toluenenesulfonyl)-4,7,14-triazabicyclo[8.3.1]tetradeca-1(14),1 0,12-triene] |  | no observable |
|  | no observable | C=C1CN(S(=O)(=O)c2ccc(C)cc2)Cc2cccc3cc4cccc(c4nc23)CN(S(=O)(=O)c2ccc(C)cc2)C1 [Compound 23, 9-Methylene-7,11,19-7,11-bis(p-toluenesulfonyl)-triazatetracyclo[15.3.1.0^5,20.0^13,18]henicosa-1(21),2,4,13,15,17,19-heptaene] |  | no observable |
